Activity calls are given as the source filed them.
Tests used:
Assay type in all cases: functional, cell-based
H9c2 [1] = test: Cardioprotective activity against hypoxia-induced cytotoxicity in rat H9c2 cells assessed as increase in cell viability at 0.1 to 100 uM preincubated for 8 hrs followed by H2O2 addition for 2 hrs by MTT assay
Method in brief: (§1)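 H9c2 cells were pretreated with compound for 8 h, then exposed to H2O2 (40 mM) in culture medium for 2 h. Viability was read by MTT at 0.1, 1, 10 and 100 μM, relative to untreated control and H2O2-only model groups. Values are mean ± SEM of more than three independent experiments.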

[2] = Cardioprotective activity against hypoxia-induced oxidative stress in rat H9c2 cells assessed as antioxidant activity by measuring reduction in MDA levels at 0.1 uM preincubated for 8 hrs followed by H2O2 addition for 2 hrs by spectrophotometry
Method in brief: (§2)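 H9c2 cells were pretreated with compound for 8 h, then given H2O2 (40 mM) in medium for 2 h. Measured read-outs were LDH leakage into the culture supernatant, MDA level, and SOD and catalase activities. Values are mean ± SEM of more than three independent experiments, versus model and control groups.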

[3] = Cardioprotective activity against hypoxia-induced oxidative stress in rat H9c2 cells assessed as antioxidant activity by measuring increase in catalase activity at 0.1 uM preincubated for 8 hrs followed by H2O2 addition for 2 hrs by spectrophotometry; method in brief: as §2
[4] = Cardioprotective activity against hypoxia-induced oxidative stress mediated inflammation in rat H9c2 cells assessed as suppression of IL-1beta in supernatant at 0.1 uM preincubated for 8 hrs followed by H2O2 addition for 2 hrs by ELISA
Method in brief: (§3)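 TNF-α, IL-6 and IL-1β in the culture supernatant were quantified with ELISA kits. H9c2 cells were pretreated with compound for 8 h, then given 2 h H2O2 (40 mM). Values are mean ± SEM of more than three independent experiments, versus the H2O2 model group.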

[5] = Cardioprotective activity against hypoxia-induced apoptosis in rat H9c2 cells assessed as reduction in total apoptotic cells at 0.1 uM preincubated for 8 hrs followed by H2O2 addition for 2 hrs by Annexin-V FITC/propidium iodide staining based flow cytometry
Method in brief: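 After 8 h compound pretreatment, H9c2 cells got a 2 h H2O2 (40 mM) insult. They were stained with Annexin V-FITC/PI and analysed by flow cytometry, counting total apoptotic cells including necrotic cells. Values are mean ± SEM of more than three independent experiments, versus model and control groups.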

H9c2 [6] = test: Cardioprotective activity against hypoxia-induced cytotoxicity in rat H9c2 cells assessed as increase in cell viability at 0.1 uM preincubated for 8 hrs followed by H2O2 addition for 2 hrs by MTT assay; method in brief: as §1
[7] = Cardioprotective activity against hypoxia-induced apoptosis in rat H9c2 cells assessed as increase in Bcl-2 expression at 0.1 uM preincubated for 8 hrs followed by H2O2 addition for 2 hrs by Western blotting analysis
Method in brief: (§4)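 Bax and Bcl-2 protein expression was measured in H9c2 cells pretreated with compound for 8 h, then injured with H2O2 (40 mM) for 2 h. Levels were compared with control and H2O2 model groups. Values are mean ± SEM of more than three independent experiments.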

[8] = Cardioprotective activity against hypoxia-induced oxidative stress mediated inflammation in rat H9c2 cells assessed as suppression of TNF-alpha in supernatant at 0.1 uM preincubated for 8 hrs followed by H2O2 addition for 2 hrs by ELISA; method in brief: as §3
[9] = Cardioprotective activity against hypoxia-induced oxidative stress mediated inflammation in rat H9c2 cells assessed as suppression of IL-6 in supernatant at 0.1 uM preincubated for 8 hrs followed by H2O2 addition for 2 hrs by ELISA; method in brief: as §3
[10] = Cardioprotective activity against hypoxia-induced oxidative stress in rat H9c2 cells assessed as antioxidant activity by measuring reduction in LDH leakage in supernatant at 0.1 uM preincubated for 8 hrs followed by H2O2 addition for 2 hrs by spectrophotometry; method in brief: as §2
H9c2 [11] = test: Increase in No level in rat H9c2 cells at 0.1 uM preincubated for 8 hrs followed by H2O2 addition for 2 hrs by ELISA
Method in brief: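 NO concentration was measured in the culture supernatant of H9c2 cells. Cells were pretreated with compound for 8 h before 2 h H2O2 (40 mM) exposure. Values are mean ± SEM of more than three independent experiments, versus the model group.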

[12] = Cardioprotective activity against hypoxia-induced oxidative stress in rat H9c2 cells assessed as antioxidant activity by measuring increase in SOD activity at 0.1 uM preincubated for 8 hrs followed by H2O2 addition for 2 hrs by spectrophotometry; method in brief: as §2
[13] = Cardioprotective activity against hypoxia-induced apoptosis in rat H9c2 cells assessed as reduction in Bax expression at 0.1 uM preincubated for 8 hrs followed by H2O2 addition for 2 hrs by Western blotting analysis; method in brief: as §4
[14] = Cardioprotective activity against hypoxia-induced oxidative stress in rat H9c2 cells assessed as reduction in MDA levels at 1 uM preincubated for 8 hrs followed by H2O2 addition for 2 hrs in presence of leonurine by spectrophotometry; method in brief: as §2
[15] = Cardioprotective activity against hypoxia-induced oxidative stress in rat H9c2 cells assessed as antioxidant activity by measuring increase in catalase activity at 1 uM preincubated for 8 hrs followed by H2O2 addition for 2 hrs by spectrophotometry; method in brief: as §2
[16] = Cardioprotective activity against hypoxia-induced oxidative stress mediated inflammation in rat H9c2 cells assessed as suppression of IL-6 in supernatant at 1 uM preincubated for 8 hrs followed by H2O2 addition for 2 hrs by ELISA; method in brief: as §3
H9c2 [17] = test: Cardioprotective activity against hypoxia-induced cytotoxicity in rat H9c2 cells assessed as increase in cell viability at 1 uM preincubated for 8 hrs followed by H2O2 addition for 2 hrs by MTT assay; method in brief: as §1
[18] = Cardioprotective activity against hypoxia-induced oxidative stress in rat H9c2 cells assessed as antioxidant activity by measuring reduction in MDA levels at 1 uM preincubated for 8 hrs followed by H2O2 addition for 2 hrs by spectrophotometry; method in brief: as §2
[19] = Cardioprotective activity against hypoxia-induced oxidative stress mediated inflammation in rat H9c2 cells assessed as suppression of IL-1beta in supernatant at 1 uM preincubated for 8 hrs followed by H2O2 addition for 2 hrs by ELISA; method in brief: as §3
[20] = Cardioprotective activity against hypoxia-induced oxidative stress in rat H9c2 cells assessed as antioxidant activity by measuring increase in SOD activity at 1 uM preincubated for 8 hrs followed by H2O2 addition for 2 hrs by spectrophotometry; method in brief: as §2
[21] = Cardioprotective activity against hypoxia-induced oxidative stress in rat H9c2 cells assessed as antioxidant activity by measuring increase in SOD activity at 1 uM preincubated for 8 hrs followed by H2O2 addition for 2 hrs in presence of leonurine by spectrophotometry; method in brief: as §2
[22] = Cardioprotective activity against hypoxia-induced oxidative stress mediated inflammation in rat H9c2 cells assessed as suppression of IL-1beta in supernatant at 1 uM preincubated for 8 hrs followed by H2O2 addition for 2 hrs in presence of leonurine by ELISA; method in brief: as §3
[23] = Cardioprotective activity against hypoxia-induced oxidative stress mediated inflammation in rat H9c2 cells assessed as suppression of TNF-alpha in supernatant at 1 uM preincubated for 8 hrs followed by H2O2 addition for 2 hrs by ELISA; method in brief: as §3
[24] = Cardioprotective activity against hypoxia-induced oxidative stress mediated inflammation in rat H9c2 cells assessed as suppression of IL-6 in supernatant at 1 uM preincubated for 8 hrs followed by H2O2 addition for 2 hrs in presence of leonurine by ELISA; method in brief: as §3
[25] = Cardioprotective activity against hypoxia-induced oxidative stress mediated inflammation in rat H9c2 cells assessed as suppression of TNF-alpha in supernatant at 1 uM preincubated for 8 hrs followed by H2O2 addition for 2 hrs in presence of leonurine by ELISA; method in brief: as §3
[26] = Cardioprotective activity against hypoxia-induced oxidative stress mediated inflammation in rat H9c2 cells assessed as suppression of IL-1beta in supernatant at 1 uM preincubated for 8 hrs followed by H2O2 addition for 2 hrs in presence of aspirin by ELISA; method in brief: as §3
[27] = Cardioprotective activity against hypoxia-induced oxidative stress in rat H9c2 cells assessed as antioxidant activity by measuring increase in SOD activity at 1 uM preincubated for 8 hrs followed by H2O2 addition for 2 hrs in presence of aspirin by spectrophotometry; method in brief: as §2
[28] = Cardioprotective activity against hypoxia-induced oxidative stress in rat H9c2 cells assessed as reduction in MDA levels at 1 uM preincubated for 8 hrs followed by H2O2 addition for 2 hrs in presence of aspirin by spectrophotometry; method in brief: as §2
[29] = Cardioprotective activity against hypoxia-induced oxidative stress mediated inflammation in rat H9c2 cells assessed as suppression of TNF-alpha in supernatant at 1 uM preincubated for 8 hrs followed by H2O2 addition for 2 hrs in presence of aspirin by ELISA; method in brief: as §3
[30] = Cardioprotective activity against hypoxia-induced oxidative stress mediated inflammation in rat H9c2 cells assessed as suppression of IL-6 in supernatant at 1 uM preincubated for 8 hrs followed by H2O2 addition for 2 hrs in presence of aspirin by ELISA; method in brief: as §3

Measured: Activity

COc1cc(C(=O)OCCCCNC(=N)N)cc(OC)c1OC(=O)CCNC(=O)c1ccccc1O
active: H9c2 [1]

COc1cc(C(=O)OCCCCNC(=N)N)cc(OC)c1OC(=O)CCNC(=O)c1ccccc1OC(C)=O
active: [2] | [3] | [4] | [5] | H9c2 [6] | [7] | [8] | [9] | [10] | H9c2 [11] | [12] | [13]

CC(=O)Oc1ccccc1C(=O)O
active: [14] | [15] | [16] | H9c2 [17] | [18] | [19] | [20] | [21] | [22] | [23] | [24] | [25]

COc1cc(C(=O)OCCCCNC(=N)N)cc(OC)c1O
active: [26] | [27] | [28] | [15] | [16] | H9c2 [17] | [18] | [19] | [20] | [23] | [29] | [30]
